# According to ChEMBL document CHEMBL3351863, “Optimization of 2-phenyl-pyrimidine-4-carboxamides towards potent, orally bioavailable and selective P2Y(12) antagonists for inhibition of platelet aggregation” (Bioorg Med Chem Lett, 2014):
# Tested on: Platelet
# Test: Inhibition of ADP-induced platelet aggregation in human platelet rich plasma assessed as remaining activity at 100 nM by in-vitro light transmission aggregometry assay
# Type: functional
# Conditions: not given; call rule not given here
# Summary of the method: (§1)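 Light transmission aggregometry in human platelet-rich plasma; compound incubated, aggregation triggered with 3 µM ADP; remaining activity (RA) recorded at a single compound level (1000, 500 or 100 nM).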
row,Structure (SMILES),Activity [%]
1,CCOC(=O)N1CCN(C(=O)[C@H](CCC(=O)O)NC(=O)c2cc(C(C)(C)CO)nc(-c3ccccc3)n2)CC1,<70
2,CCOC(=O)N1CCN(C(=O)[C@H](CCC(=O)O)NC(=O)c2cc(N3CC[C@@H](O)C3)nc(-c3ccccc3)n2)CC1,<70
3,CCOC(=O)N1CCN(C(=O)[C@H](CCC(=O)O)NC(=O)c2cc([C@H]3C[C@@H]3CO)nc(-c3ccccc3)n2)CC1 (racemic),<70
4,CCOC(=O)N1CCN(C(=O)[C@H](CCC(=O)O)NC(=O)c2cc([C@H]3C[C@@H]3COC)nc(-c3ccccc3)n2)CC1 (racemic),<70

# Tested on: not listed separately
# Test: Potency shift, ratio of IC50 for inhibition of ADP-induced platelet aggregation in human platelet rich plasma to IC50 for displacement of [3H]-2-methyl-thio-adenosine 5'-diphosphate from human recombinant P2Y12 expressed in CHO cell membranes
# Conditions: not given
row,Structure (SMILES),Ratio IC50
1,CCOC(=O)N1CCN(C(=O)[C@H](CCC(=O)O)NC(=O)c2cc(C(C)(C)CO)nc(-c3ccccc3)n2)CC1,5.8
2,CCOC(=O)N1CCN(C(=O)[C@H](CCC(=O)O)NC(=O)c2cc(N3CC[C@@H](O)C3)nc(-c3ccccc3)n2)CC1,1.9
3,CCOC(=O)N1CCN(C(=O)[C@H](CCC(=O)O)NC(=O)c2cc([C@H]3C[C@@H]3CO)nc(-c3ccccc3)n2)CC1 (racemic),3.1
4,CCOC(=O)N1CCN(C(=O)[C@H](CCC(=O)O)NC(=O)c2cc([C@H]3C[C@@H]3COC)nc(-c3ccccc3)n2)CC1 (racemic),4.9

# Target: T1, Cytochrome P450 3A4 (Homo sapiens, UniProt P08684)
# T1 sequence (P08684 whole entry): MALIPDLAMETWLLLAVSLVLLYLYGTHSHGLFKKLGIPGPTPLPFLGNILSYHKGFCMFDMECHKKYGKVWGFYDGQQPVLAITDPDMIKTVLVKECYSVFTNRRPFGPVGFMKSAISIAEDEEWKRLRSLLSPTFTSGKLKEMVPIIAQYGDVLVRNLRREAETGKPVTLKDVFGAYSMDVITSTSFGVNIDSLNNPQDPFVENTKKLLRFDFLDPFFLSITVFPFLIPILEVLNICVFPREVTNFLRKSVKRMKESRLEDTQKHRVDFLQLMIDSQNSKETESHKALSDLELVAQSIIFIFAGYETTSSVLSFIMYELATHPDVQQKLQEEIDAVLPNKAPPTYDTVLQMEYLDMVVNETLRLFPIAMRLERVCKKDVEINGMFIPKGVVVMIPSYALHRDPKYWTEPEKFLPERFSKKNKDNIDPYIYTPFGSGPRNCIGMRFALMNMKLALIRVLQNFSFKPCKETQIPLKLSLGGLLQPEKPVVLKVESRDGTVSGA
# Test: Inhibition of CYP3A4 in human liver microsomes assessed as reduction in midazolam 1'-hydroxylation
# Type: ADME
# Conditions: not given
row,Structure (SMILES),inhibition (INH)
1,CCOC(=O)N1CCN(C(=O)[C@H](CCC(=O)O)NC(=O)c2cc(C(C)(C)CO)nc(-c3ccccc3)n2)CC1,Not Active
2,CCOC(=O)N1CCN(C(=O)[C@H](CCC(=O)O)NC(=O)c2cc(N3CC[C@@H](O)C3)nc(-c3ccccc3)n2)CC1,Not Active
3,CCOC(=O)N1CCN(C(=O)[C@H](CCC(=O)O)NC(=O)c2cc([C@H]3C[C@@H]3CO)nc(-c3ccccc3)n2)CC1 (racemic),Not Active
4,CCOC(=O)N1CCN(C(=O)[C@H](CCC(=O)O)NC(=O)c2cc([C@H]3C[C@@H]3COC)nc(-c3ccccc3)n2)CC1 (racemic),Not Active

# Tested on: Platelet
# Test: Inhibition of ADP-induced platelet aggregation in human platelet rich plasma by in-vitro light transmission aggregometry assay
# Type: functional
# Conditions: Homo sapiens, Platelet, Plasma
# Summary of the method: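 Human platelet-rich plasma incubated with compound, aggregation induced by 3 µM ADP and read by light transmission aggregometry; IC₅₀ derived from concentration–response curve.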
row,Structure (SMILES),IC50 [nM]
1,CCOC(=O)N1CCN(C(=O)[C@H](CCC(=O)O)NC(=O)c2cc(C(C)(C)CO)nc(-c3ccccc3)n2)CC1,121
2,CCOC(=O)N1CCN(C(=O)[C@H](CCC(=O)O)NC(=O)c2cc(N3CC[C@@H](O)C3)nc(-c3ccccc3)n2)CC1,99
3,CCOC(=O)N1CCN(C(=O)[C@H](CCC(=O)O)NC(=O)c2cc([C@H]3C[C@@H]3CO)nc(-c3ccccc3)n2)CC1 (racemic),71

# Same assay, conditions: platelet
row,Structure (SMILES),IC50 [nM]
1,CCOC(=O)N1CCN(C(=O)[C@H](CCC(=O)O)NC(=O)c2cc([C@H]3C[C@@H]3COC)nc(-c3ccccc3)n2)CC1 (racemic),192

# Target: P2Y purinoceptor 12 (Homo sapiens, UniProt Q9H244)
# Sequence (Q9H244 whole entry): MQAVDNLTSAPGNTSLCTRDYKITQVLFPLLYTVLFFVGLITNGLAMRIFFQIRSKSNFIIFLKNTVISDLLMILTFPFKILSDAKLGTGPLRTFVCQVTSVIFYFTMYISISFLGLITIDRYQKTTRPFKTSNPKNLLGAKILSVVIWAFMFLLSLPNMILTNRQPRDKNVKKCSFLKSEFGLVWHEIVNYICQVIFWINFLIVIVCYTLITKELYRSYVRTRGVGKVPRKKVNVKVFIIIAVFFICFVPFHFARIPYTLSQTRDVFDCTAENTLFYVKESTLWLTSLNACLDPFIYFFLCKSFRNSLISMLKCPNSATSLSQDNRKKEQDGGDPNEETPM
# Test: Displacement of [3H]-2-methyl-thio-adenosine 5'-diphosphate from human recombinant P2Y12 expressed in CHO cell membranes by scintillation counting method
# Conditions: not given
# Summary of the method: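 CHO cells expressing recombinant P2Y₁₂ receptors, incubated with tritium-labeled 2-methyl-thio-adenosine 5'-diphosphate plus test compound; IC₅₀ from displacement curves, each point in triplicate; reference compound run with every compound set, and set re-analyzed if its IC₅₀ fell outside pre-set 95% confidence interval.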
row,Structure (SMILES),IC50 [nM]
1,CCOC(=O)N1CCN(C(=O)[C@H](CCC(=O)O)NC(=O)c2cc(C(C)(C)CO)nc(-c3ccccc3)n2)CC1,21
2,CCOC(=O)N1CCN(C(=O)[C@H](CCC(=O)O)NC(=O)c2cc(N3CC[C@@H](O)C3)nc(-c3ccccc3)n2)CC1,52
3,CCOC(=O)N1CCN(C(=O)[C@H](CCC(=O)O)NC(=O)c2cc([C@H]3C[C@@H]3CO)nc(-c3ccccc3)n2)CC1 (racemic),23
4,CCOC(=O)N1CCN(C(=O)[C@H](CCC(=O)O)NC(=O)c2cc([C@H]3C[C@@H]3COC)nc(-c3ccccc3)n2)CC1 (racemic),39

# Target: T1, Cytochrome P450 3A4
# Test: Inhibition of CYP3A4 in human liver microsomes assessed as reduction in testosterone 6beta-hydroxylation
# Type: ADME
# Conditions: not given
row,Structure (SMILES),inhibition (INH)
1,CCOC(=O)N1CCN(C(=O)[C@H](CCC(=O)O)NC(=O)c2cc(C(C)(C)CO)nc(-c3ccccc3)n2)CC1,Not Active
2,CCOC(=O)N1CCN(C(=O)[C@H](CCC(=O)O)NC(=O)c2cc(N3CC[C@@H](O)C3)nc(-c3ccccc3)n2)CC1,Not Active
3,CCOC(=O)N1CCN(C(=O)[C@H](CCC(=O)O)NC(=O)c2cc([C@H]3C[C@@H]3CO)nc(-c3ccccc3)n2)CC1 (racemic),Not Active
4,CCOC(=O)N1CCN(C(=O)[C@H](CCC(=O)O)NC(=O)c2cc([C@H]3C[C@@H]3COC)nc(-c3ccccc3)n2)CC1 (racemic),Not Active

# Tested on: not listed separately
# Test: Solubility in basic pH
# Type: physicochemical
# Conditions: not given
row,Structure (SMILES),solubility
1,CCOC(=O)N1CCN(C(=O)[C@H](CCC(=O)O)NC(=O)c2cc(C(C)(C)CO)nc(-c3ccccc3)n2)CC1,soluble
2,CCOC(=O)N1CCN(C(=O)[C@H](CCC(=O)O)NC(=O)c2cc(N3CC[C@@H](O)C3)nc(-c3ccccc3)n2)CC1,soluble
3,CCOC(=O)N1CCN(C(=O)[C@H](CCC(=O)O)NC(=O)c2cc([C@H]3C[C@@H]3CO)nc(-c3ccccc3)n2)CC1 (racemic),soluble
4,CCOC(=O)N1CCN(C(=O)[C@H](CCC(=O)O)NC(=O)c2cc([C@H]3C[C@@H]3COC)nc(-c3ccccc3)n2)CC1 (racemic),soluble

# Tested on: Liver microsome
# Test: Metabolic stability assay in rat liver microsomes assessed as parent drug disappearance at 1 uM after 20 mins by HPLC and mass spectrometry method
# Type: ADME
# Conditions: not given
row,Structure (SMILES),Stability
1,CCOC(=O)N1CCN(C(=O)[C@H](CCC(=O)O)NC(=O)c2cc(C(C)(C)CO)nc(-c3ccccc3)n2)CC1,Stable
2,CCOC(=O)N1CCN(C(=O)[C@H](CCC(=O)O)NC(=O)c2cc(N3CC[C@@H](O)C3)nc(-c3ccccc3)n2)CC1,Stable
3,CCOC(=O)N1CCN(C(=O)[C@H](CCC(=O)O)NC(=O)c2cc([C@H]3C[C@@H]3CO)nc(-c3ccccc3)n2)CC1 (racemic),Stable
4,CCOC(=O)N1CCN(C(=O)[C@H](CCC(=O)O)NC(=O)c2cc([C@H]3C[C@@H]3COC)nc(-c3ccccc3)n2)CC1 (racemic),Stable

# Tested on: Liver microsome
# Test: Metabolic stability assay in human liver microsomes assessed as parent drug disappearance at 1 uM after 20 mins by HPLC and mass spectrometry method
# Type: ADME
# Conditions: not given
row,Structure (SMILES),Stability
1,CCOC(=O)N1CCN(C(=O)[C@H](CCC(=O)O)NC(=O)c2cc(C(C)(C)CO)nc(-c3ccccc3)n2)CC1,Stable
2,CCOC(=O)N1CCN(C(=O)[C@H](CCC(=O)O)NC(=O)c2cc(N3CC[C@@H](O)C3)nc(-c3ccccc3)n2)CC1,Stable
3,CCOC(=O)N1CCN(C(=O)[C@H](CCC(=O)O)NC(=O)c2cc([C@H]3C[C@@H]3CO)nc(-c3ccccc3)n2)CC1 (racemic),Stable
4,CCOC(=O)N1CCN(C(=O)[C@H](CCC(=O)O)NC(=O)c2cc([C@H]3C[C@@H]3COC)nc(-c3ccccc3)n2)CC1 (racemic),Stable

# Tested on: not listed separately
# Test: Solubility in neutral pH
# Type: physicochemical
# Conditions: not given
row,Structure (SMILES),solubility
1,CCOC(=O)N1CCN(C(=O)[C@H](CCC(=O)O)NC(=O)c2cc(C(C)(C)CO)nc(-c3ccccc3)n2)CC1,soluble
2,CCOC(=O)N1CCN(C(=O)[C@H](CCC(=O)O)NC(=O)c2cc(N3CC[C@@H](O)C3)nc(-c3ccccc3)n2)CC1,soluble
3,CCOC(=O)N1CCN(C(=O)[C@H](CCC(=O)O)NC(=O)c2cc([C@H]3C[C@@H]3CO)nc(-c3ccccc3)n2)CC1 (racemic),soluble
4,CCOC(=O)N1CCN(C(=O)[C@H](CCC(=O)O)NC(=O)c2cc([C@H]3C[C@@H]3COC)nc(-c3ccccc3)n2)CC1 (racemic),soluble

# Tested on: Platelet
# Test: Inhibition of ADP-induced platelet aggregation in human platelet rich plasma assessed as remaining activity at 500 nM by in-vitro light transmission aggregometry assay
# Type: functional
# Conditions: not given
# Summary of the method: as §1
row,Structure (SMILES),Activity [%]
1,CCOC(=O)N1CCN(C(=O)[C@H](CCC(=O)O)NC(=O)c2cc(C(C)(C)CO)nc(-c3ccccc3)n2)CC1,<30
2,CCOC(=O)N1CCN(C(=O)[C@H](CCC(=O)O)NC(=O)c2cc(N3CC[C@@H](O)C3)nc(-c3ccccc3)n2)CC1,<30
3,CCOC(=O)N1CCN(C(=O)[C@H](CCC(=O)O)NC(=O)c2cc([C@H]3C[C@@H]3CO)nc(-c3ccccc3)n2)CC1 (racemic),<30
4,CCOC(=O)N1CCN(C(=O)[C@H](CCC(=O)O)NC(=O)c2cc([C@H]3C[C@@H]3COC)nc(-c3ccccc3)n2)CC1 (racemic),<30

# Target: Cytochrome P450 2C9 (Homo sapiens, UniProt P11712)
# Sequence (P11712 whole entry): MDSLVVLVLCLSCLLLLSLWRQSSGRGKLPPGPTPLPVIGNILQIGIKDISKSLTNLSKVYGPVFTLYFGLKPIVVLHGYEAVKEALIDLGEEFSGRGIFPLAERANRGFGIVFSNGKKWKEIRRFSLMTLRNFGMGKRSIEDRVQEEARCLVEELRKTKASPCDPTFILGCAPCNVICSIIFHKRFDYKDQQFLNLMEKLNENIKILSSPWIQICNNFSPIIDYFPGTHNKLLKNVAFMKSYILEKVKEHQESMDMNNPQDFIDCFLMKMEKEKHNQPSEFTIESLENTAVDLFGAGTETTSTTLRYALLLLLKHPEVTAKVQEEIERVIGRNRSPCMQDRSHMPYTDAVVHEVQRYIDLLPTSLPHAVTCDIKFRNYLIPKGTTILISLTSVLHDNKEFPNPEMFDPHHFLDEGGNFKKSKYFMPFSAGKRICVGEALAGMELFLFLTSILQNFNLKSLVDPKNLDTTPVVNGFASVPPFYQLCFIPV
# Test: Inhibition of CYP2C9 in human liver microsomes assessed as reduction in diclofenac 4'-hydroxylation
# Type: ADME
# Conditions: not given
row,Structure (SMILES),inhibition (INH)
1,CCOC(=O)N1CCN(C(=O)[C@H](CCC(=O)O)NC(=O)c2cc(C(C)(C)CO)nc(-c3ccccc3)n2)CC1,Not Active
2,CCOC(=O)N1CCN(C(=O)[C@H](CCC(=O)O)NC(=O)c2cc(N3CC[C@@H](O)C3)nc(-c3ccccc3)n2)CC1,Not Active
3,CCOC(=O)N1CCN(C(=O)[C@H](CCC(=O)O)NC(=O)c2cc([C@H]3C[C@@H]3CO)nc(-c3ccccc3)n2)CC1 (racemic),Not Active
4,CCOC(=O)N1CCN(C(=O)[C@H](CCC(=O)O)NC(=O)c2cc([C@H]3C[C@@H]3COC)nc(-c3ccccc3)n2)CC1 (racemic),Not Active

# Target: Voltage-gated inwardly rectifying potassium channel KCNH2 (Homo sapiens, UniProt Q12809)
# Sequence (Q12809 whole entry): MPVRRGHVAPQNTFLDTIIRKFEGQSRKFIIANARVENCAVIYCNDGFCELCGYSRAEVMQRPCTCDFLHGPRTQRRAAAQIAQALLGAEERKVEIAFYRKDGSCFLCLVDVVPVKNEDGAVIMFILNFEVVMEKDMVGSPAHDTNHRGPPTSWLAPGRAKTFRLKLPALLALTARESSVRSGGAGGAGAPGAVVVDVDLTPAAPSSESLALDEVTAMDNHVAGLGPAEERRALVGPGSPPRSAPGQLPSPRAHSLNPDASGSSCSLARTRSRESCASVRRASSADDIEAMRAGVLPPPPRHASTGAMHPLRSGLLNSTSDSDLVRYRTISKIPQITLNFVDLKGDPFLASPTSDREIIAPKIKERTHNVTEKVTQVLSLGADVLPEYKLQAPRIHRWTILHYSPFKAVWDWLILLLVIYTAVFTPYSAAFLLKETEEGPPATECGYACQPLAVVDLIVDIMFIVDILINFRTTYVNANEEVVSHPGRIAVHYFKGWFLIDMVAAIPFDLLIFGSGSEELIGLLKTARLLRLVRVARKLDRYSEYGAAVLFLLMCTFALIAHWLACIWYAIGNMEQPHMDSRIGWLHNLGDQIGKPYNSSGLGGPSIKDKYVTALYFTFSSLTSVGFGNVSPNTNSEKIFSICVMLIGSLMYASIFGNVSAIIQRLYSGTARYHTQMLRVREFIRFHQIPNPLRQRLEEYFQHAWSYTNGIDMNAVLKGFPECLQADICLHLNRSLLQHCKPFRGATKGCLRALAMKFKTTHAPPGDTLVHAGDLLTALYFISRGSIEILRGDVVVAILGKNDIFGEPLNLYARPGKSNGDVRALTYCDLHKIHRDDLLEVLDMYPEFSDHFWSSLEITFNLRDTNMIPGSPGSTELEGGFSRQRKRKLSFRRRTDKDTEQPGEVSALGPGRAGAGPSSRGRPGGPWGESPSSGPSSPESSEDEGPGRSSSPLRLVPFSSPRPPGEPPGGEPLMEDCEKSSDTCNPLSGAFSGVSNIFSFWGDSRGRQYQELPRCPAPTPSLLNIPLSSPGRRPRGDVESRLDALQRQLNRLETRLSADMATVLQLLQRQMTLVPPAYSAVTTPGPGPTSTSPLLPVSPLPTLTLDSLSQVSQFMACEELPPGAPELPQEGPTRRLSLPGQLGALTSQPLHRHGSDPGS
# Test: Inhibition of human ERG expressed in HEK cells by patch-clamp assay
# Type: cell-based
# Conditions: hek293
row,Structure (SMILES),inhibition (INH)
1,CCOC(=O)N1CCN(C(=O)[C@H](CCC(=O)O)NC(=O)c2cc(C(C)(C)CO)nc(-c3ccccc3)n2)CC1,Not Active
2,CCOC(=O)N1CCN(C(=O)[C@H](CCC(=O)O)NC(=O)c2cc(N3CC[C@@H](O)C3)nc(-c3ccccc3)n2)CC1,Not Active
3,CCOC(=O)N1CCN(C(=O)[C@H](CCC(=O)O)NC(=O)c2cc([C@H]3C[C@@H]3CO)nc(-c3ccccc3)n2)CC1 (racemic),Not Active
4,CCOC(=O)N1CCN(C(=O)[C@H](CCC(=O)O)NC(=O)c2cc([C@H]3C[C@@H]3COC)nc(-c3ccccc3)n2)CC1 (racemic),Not Active

# Target: Cytochrome P450 2D6 (Homo sapiens, UniProt P10635)
# Sequence (P10635 whole entry): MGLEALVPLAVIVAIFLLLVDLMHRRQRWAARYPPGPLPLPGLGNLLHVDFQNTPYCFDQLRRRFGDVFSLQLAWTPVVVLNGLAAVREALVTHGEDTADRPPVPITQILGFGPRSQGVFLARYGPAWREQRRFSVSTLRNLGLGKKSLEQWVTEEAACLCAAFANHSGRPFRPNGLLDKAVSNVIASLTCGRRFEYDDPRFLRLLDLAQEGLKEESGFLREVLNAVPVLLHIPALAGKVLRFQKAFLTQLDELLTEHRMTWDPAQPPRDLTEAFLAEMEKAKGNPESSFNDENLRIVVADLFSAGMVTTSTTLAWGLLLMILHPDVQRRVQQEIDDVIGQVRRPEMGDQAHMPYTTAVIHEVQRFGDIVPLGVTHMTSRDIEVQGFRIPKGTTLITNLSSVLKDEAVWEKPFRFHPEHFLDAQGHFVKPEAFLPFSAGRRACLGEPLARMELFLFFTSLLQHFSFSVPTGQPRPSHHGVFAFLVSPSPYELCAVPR
# Test: Inhibition of CYP2D6 in human liver microsomes assessed as reduction in dextromethorphan-O demethylation
# Type: ADME
# Conditions: not given
row,Structure (SMILES),inhibition (INH)
1,CCOC(=O)N1CCN(C(=O)[C@H](CCC(=O)O)NC(=O)c2cc(C(C)(C)CO)nc(-c3ccccc3)n2)CC1,Not Active
2,CCOC(=O)N1CCN(C(=O)[C@H](CCC(=O)O)NC(=O)c2cc(N3CC[C@@H](O)C3)nc(-c3ccccc3)n2)CC1,Not Active
3,CCOC(=O)N1CCN(C(=O)[C@H](CCC(=O)O)NC(=O)c2cc([C@H]3C[C@@H]3CO)nc(-c3ccccc3)n2)CC1 (racemic),Not Active
4,CCOC(=O)N1CCN(C(=O)[C@H](CCC(=O)O)NC(=O)c2cc([C@H]3C[C@@H]3COC)nc(-c3ccccc3)n2)CC1 (racemic),Not Active
